In the RNAGym collection of RNA variant scans (doi:10.1126/science.aae0568):
This sample holds only a part of the variants without activity.

B1: tRNA (parent)
chain: GUUCCGUUGGCGUAAUGGUAACGCGUCUCCCUCCUAAGGAGAAGACUGCGGGUUCGAGUCCCGUACGGAACG

Variants of: B1
Assay: yeast fitness relative to wild type (ratio to wild type); higher = fitter; tRNA-Arg(CCU), competitive growth, 37 C, YPD
Procedure, shortened: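 Variants of the tRNA-Arg(CCU) gene were chemically synthesised with a 3% per-site mutation rate across 69 sites and placed at the native genomic locus in Saccharomyces cerevisiae. Six parallel replicates of the pooled strains were competed in YPD at 37°C for 24 hours, and gene amplicons from the start and end populations were read by 100-nucleotide paired-end sequencing. Darwinian fitness relative to wild type was derived from changes in genotype frequencies. Genotypes required ≥ 100 starting reads, and estimates < 0.5 were set to 0.5.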

Variant	yeast fitness
GUUCCGUUGGUGUAAUGGUAACGCGUCUCCCUCCUAAGGAGAAAACUGCGGGUUCGAGUCACGUACGGAACG [C11U G44A C61A]	0.823
GUUCCGUUGGCGUAAUCAUAACGCGUUUCCCUCCUAAGGAGAAGAUUGCGGGUUCGAAUCCCGUACGGAACG [G17C G18A C27U C46U G58A]	≤ 0.5
GUUCCGUUGGCGUAAUGGUAACGUGUCUCGAUCCUAAGGAGAGGACUGCGGGUUCGAGUCCCGUACGGAACG [C24U C30G C31A A43G]	≤ 0.5
GUUCCGUUGGCGUAAUGGUAACGCGUCUCCCUCCUAAGGAGAAAAUUGCGGGUUCGACUCCCGUACGGAACG [G44A C46U G58C]	1.08
GUUCCGUUGGCGUAAUGGUAACGCGUCUCGCUCCUAAGGAGAAGAAUGCGGGUUCGAGUCCCGUACGGAACG [C30G C46A]	0.587
GUUCGGUUGGCGUAAUGGUAACGCGUCUCCCUCCUAAGGAGAUGACUCCGGGUUCGAGUCCCGUACGGAACG [C5G A43U G48C]	0.602
GUUCCGUUGGCGUAAUGGUGAUGCGUCUCCGUCCUAAGGAGAAGACUGCGGGUUCGAGUCCCGUAUGGAACG [A20G C22U C31G C66U]	≤ 0.5
GUUCCGUUGGCGUAGUGGUAACGCGUCUCCCUCCUGAGGAGAGGACUGCGGGUUCGUGUCCCGUACGGAACG [A15G A36G A43G A57U]	≤ 0.5
GUUCCCUUGGCGUUAUGGUAACGCGUCUCCCUCCUGAGGGGAAGAAUGCGGGUUCGAGUCCUGUACGGAACG [G6C A14U A36G A40G C46A C62U]	≤ 0.5
GUUCCGUUGGCAUAAUGGUAAUGCGUCUCCCUCCUAUGGAGAAGACUGCCGGUUCGAGUCCCGUAUGGAACG [G12A C22U A37U G50C C66U]	0.538
GUUCCGUUAGCGUAAUGGUAACACGUAUCCCUCCUAAGGAGAAGACUGCGGGUUCGAGUCCCGUACCGAACG [G9A G23A C27A G67C]	≤ 0.5
GUUCCGUUGGCGUAAUGGUAACGCGUCUCGCUCCUAAGGAAAAGCCUGCGGGUUCGAGUCCCGAACGGAACG [C30G G41A A45C U64A]	0.579
GUUCCGUUGGCGUAAUGGUUACGCGUCUCCCUCCUAAGGUGAAGAAUGCGGGUUCGAGUCCCGUACGGAACG [A20U A40U C46A]	0.613
GUUCCGUUGGCGUAAUGGUAGCGCGUCUGCCUCCUAAGGAGAAGACUGCGGGUUCGAGUCCCGUUCUGAACG [A21G C29G A65U G67U]	≤ 0.5
GUUCCUUUGGCGUAAUGGUAACGCGUCUCCCUUCUAAGGAGAAGACUGCGGGUUCGAGUCCCGUACGGAACG [G6U C33U]	0.562
GUUCCGUUGGCGUGAUGGUAACGCAUCUCCCUCCUAAGGAGAAGACUGCGGGUUCGAGUCCCGUACGGUACG [A14G G25A A69U]	0.77
GCUCCGUUGGCGUAAUGGUAACGCGUCUCCCUCCUAAGGAGAAGGCUGGGGGUUCGAGUCCCGUACGGAACG [U2C A45G C49G]	≤ 0.5
GUUCCGUUGGCGUAAUGGUAACGCCUCUCCCUCCCAAGGAGCAGAAUCCGGGUUCGAGUCACGUACGGAACG [G25C U35C A42C C46A G48C C61A]	≤ 0.5
GUUCGGUUGGCGUAAUCGUAACGCGUCUCCCUCCUAAGGAGAAGACUGCGGGUUCGAGUUCCGUACGGAACG [C5G G17C C60U]	0.686

Variant	yeast fitness
GUUCCGUUGGCGUAAUGGUAACGCGUCUCCCUCCUAAGGAGAAGAUUACGGGUUCAAGUCCCGUACGGAACG [C46U G48A G56A]	0.848
GCUCCGUUAGCGUAACGGUAACGCGUCUCCCUCCUAAGGAGAAGACUGCGGGUUCGAGUCCCGUACGGAACG [U2C G9A U16C]	0.602
GUUCCGUUGGCGUAAUGGUAACGCGUCUCCAUCAUAAGGAGAAGACUGCGGGUUCGAGUCCCGUACGGAACG [C31A C34A]	0.603
GUUCCGUUGGCGUAAUGGUAAUGCGUCUCCCUCCCAAGGAGAAGACUGUGGGAUCGAGUCCCGUACGGAACG [C22U U35C C49U U53A]	≤ 0.5
GUUCCGUUGGCGUAAUGGUAACGCGUCUCCCUCCUAAGGAGAAGACCGCGGGUUCGAGUCCUGUACGGAACG [U47C C62U]	0.944
GUUCCGUAGGCGUAAUGGUAACGCGUCUCCCUCCUAGGGAGAAGACUGCGGGUUCGAGUCCCGUACGGAACG [U8A A37G]	≤ 0.5
GUUCCGUUGGCGUAAUCGUAACGCGUCUCCCUCCUAAGGAGUACUCUGCGGGUUCGAAUCCCGUACGGAACG [G17C A42U G44C A45U G58A]	≤ 0.5
GCUCCGUUGGCGUAAUGGUAACGCCUCUCCUACCUAAGGAGAAGACUGCGGGUUCGAGUCCCGUACGGAACG [U2C G25C C31U U32A]	≤ 0.5
GUUCCGUUGGCGUAAUGGUAACGCGUCUCCCUACUAAGGAGAAGACUGCGGGUUCGACUCCCGUACGGAACG [C33A G58C]	0.647
GUUCCGUUGGCGUAAUGGUAACGCGUCUCCCUCCUAAGGAGAAGAAUGCGGGUUCGAGUCCCGUACGCGACG [C46A G68C A69G]	≤ 0.5
GUUCGGUUGGCGUAAUGGUAACGCGUCUCCCUCCUAAGGAGAAGACUGCCCGUUCAAGUCCCGUACGGAACG [C5G G50C G51C G56A]	≤ 0.5
GUUCCGUUGGCCUAAUGGUAACGCGUCUGCCUCCUAAGGAGAAGACUGCGGGAUCGAGUCCCGUACGGAACG [G12C C29G U53A]	0.609
GUUCCGUUGGCGUAAUGGUAACGCGUCUCCCUCAUAAGGAGAAGACUGUCGGUUCGAAUCCCGUACGGAACG [C34A C49U G50C G58A]	0.869
GUUCCGUUGGCGUAAUGGUAACGCUUCUCCCUCCUAAGGAGAAGACUGCGGGUUCGAGUCCCGUACGGAACG [G25U]	0.937
GUGCCGUUGGCGUAAUGGUAACGCGUCUCCUUCUUAAGGAGAAGAGUGCGGGUUCGAGUCCCGUACGGAACG [U3G C31U C34U C46G]	≤ 0.5
GUUCAGUUGCCGUAAUGGUAACGCGUCUCCCUCCUAAGGAGAGGACUGCGGGUUCGACUCCCGUAGGGAACG [C5A G10C A43G G58C C66G]	≤ 0.5
GUUCCGGUGGCGUAAUGGUCACGCGUCUCCCUCCUAAGGAGCAGACUGCGGGUUCGAGUCCCGUACGGAACG [U7G A20C A42C]	≤ 0.5
GUUCCGUUGGCGUAUUGGUAACGCGUAUCCCUCCUAAGGAGAAGACUGCGGGUUCCAGUCCCAUACGGAACG [A15U C27A G56C G63A]	≤ 0.5
GUUCCGUUGGCGUAAUGAUAACGCGUCUCCCUCCUAAGGAGAAGACUGCGGGUUCGAGUCGCGUACGGAACG [G18A C61G]	0.681
